Assay results from different studies.
Lines come from different studies, so protocols differ.

SMILES	target or system	test	test system	conditions	quantity	result
Cc1[nH]c(C(=O)Nc2ccc(C(=O)NCC(=O)O)cc2N2CC[C@@H](NC(=O)OC(C)(C)C)C2)c(Cl)c1Cl	Klebsiella pneumoniae	microbial growth, broth dilution	ATCC700603	–	MIC	> 32 µg/mL
COc1ccc(CNC[C@](O)(COCc2ccc(F)cc2)[C@@H]2CC[C@@H](C)C[C@H]2OCc2ccc(F)cc2)cc1	A2780	cell growth or viability, MTT	–	10 µM, 72 h	inhibition	93.8%
CC(=O)Nc1ccc(Oc2ccc(C(=O)C(Cl)Cl)cc2[N+](=O)[O-])cc1Cl	NCI-H1650	cell growth or viability, MTT	–	2.5 µM	inhibition	77.8%
Cc1[nH]c(C(=O)Nc2ccc(C(=O)NCC(=O)O)cc2N2CCN(C(=O)OC(C)(C)C)CC2)c(Cl)c1Cl	Klebsiella pneumoniae	microbial growth, broth dilution	ATCC700603	–	MIC	> 32 µg/mL
COc1ccc(COC[C@@](O)(CNCc2ccccc2)[C@@H]2CC[C@@H](C)C[C@H]2OCc2ccc(OC)cc2)cc1	A2780	cell growth or viability, MTT	–	30 µM, 72 h	inhibition	100%
Cl.N[C@@H]1CCN(c2cc(C(=O)NCC(=O)O)ccc2NC(=O)c2cc(Br)c(Br)[nH]2)C1	Klebsiella pneumoniae	microbial growth, broth dilution	ATCC700603	–	MIC	> 32 µg/mL
COc1ccc(CNC[C@](O)(COCc2ccc(OC)cc2)[C@@H]2CC[C@@H](C)C[C@H]2OCc2ccc(OC)cc2)cc1	A2780	cell growth or viability, MTT	–	10 µM, 72 h	inhibition	98.7%
COc1cccc2c1C(=O)c1c(O)c3c(c(O)c1C2=O)C[C@@](O)(C(=O)CO)C[C@@H]3O[C@H]1C[C@H](N)[C@H](O)[C@H](C)O1	Caco-2	cell growth or viability, MTT	–	12.5 µg/mL, 48 h, serum-free	viability	40.5%
C[C@@H]1CC[C@@H]([C@](C)(O)CNCc2cccc(F)c2)[C@H](OCc2ccccc2)C1	A2780	cell growth or viability, MTT	–	10 µM, 72 h	inhibition	30.6%
NC(=O)c1ccc(Oc2ccc(C(=O)C(Cl)Cl)cc2[N+](=O)[O-])cc1	NCI-H1650	cell growth or viability, MTT	–	2.5 µM	inhibition	59.3%
CN[C@H](CC(C)C)C(=O)N[C@H]1C(=O)N[C@@H](CC(N)=O)C(=O)N[C@H]2C(=O)N[C@H]3C(=O)N[C@H](C(=O)N[C@H](C(=O)O)c4cc(O)cc(O)c4-c4cc3ccc4O)[C@H](O)c3ccc(c(Cl)c3)Oc3cc2cc(c3O[C@@H]2O[C@H](CO)[C@@H](O)[C@H](O)[C@H]2O[C@H]2C[C@](C)(N)[C@H](O)[C@H](C)O2)Oc2ccc(cc2Cl)[C@H]1O	Streptococcus pneumoniae	microbial growth	ATCC49619	–	MIC	0.25 µM
C=CC(=O)NC1CCN(c2ncc3ncnc(Nc4ccc(Oc5ccc6c(c5)ncn6C)c(C)c4)c3n2)CC1	LS180	cell growth or viability	–	–	EC50	5.48 µM
C=C(F)C(=O)N1CCN(c2nc(OC[C@@H]3CCCN3C)nc3c2CCN(c2cccc4cccc(Cl)c24)C3)C[C@@H]1CC#N	NCI-H2122	cell growth or viability, ATP luminescence	–	–	IC50	0.192 µM
C[C@@H]1CC[C@@H]([C@](C)(O)CNCc2cccc3ccccc23)[C@H](OCc2ccccc2)C1	A2780	cell growth or viability, MTT	–	30 µM, 72 h	inhibition	94.2%
CO[C@@H]1[C@@H](OC(N)=O)[C@@H](O)[C@H](Oc2ccc3c(O)c(NC(=O)c4ccc(O)c(CC=C(C)C)c4)c(=O)oc3c2C)OC1(C)C	Klebsiella pneumoniae	microbial growth, broth dilution	ATCC10031	–	MIC	0.5 µg/mL
